Data as given in ChEMBL document CHEMBL4190270, “Novel 4-arylaminoquinazoline derivatives with (E)-propen-1-yl moiety as potent EGFR inhibitors with enhanced antiproliferative activities against tumor cells” (Eur J Med Chem, 2017).
Each block holds one compound with its values, some of them ahead of it. Activity calls are given as the source filed them. No cut-off for these calls is given here.

Experiments:
[1] = biological target: T1, Epidermal growth factor receptor (Homo sapiens, UniProt P00533); format: cell-based, HEK293
[2] = biological target: T1, Epidermal growth factor receptor; conditions: A549, at 25 µM
[3] = tested on: Epidermal growth factor receptor (Homo sapiens), P00533 [L858R,T790M]; test: Inhibition of EGF-induced EGFR L858R/T790M double mutant phosphorylation at Y992-residue in human NCI-H1975 cells preincubated for 2 hrs followed by EGF stimulation for 10 mins by Western blot analysis; format: cell-based
In short: (§1)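 Cells grown in 6-well plates with 10% FBS to 90% confluence, then serum-starved 24 h. Exposed to a dose range of compound, or to 25 μM reference drug, for 2 h, then stimulated with 50 ng/mL EGF for 10 min at 37 °C. Lysed in RIPA with protease/phosphatase inhibitors. 20 µg protein run on 10% SDS-PAGE, transferred to PVDF, blocked with 5% milk, immunoblotted and detected by ECL.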

A549 [4] = test: Effect on total ERK1/2 protein expression in human A549 cells at 1 to 25 uM preincubated for 2 hrs followed by EGF stimulation for 10 mins by Western blot analysis; format: ADME, cell-based; conditions: a549, 10 min
In short: as §1

[5] = tested on: Epidermal growth factor receptor (Homo sapiens), P00533 [L858R,T790M]; test: Inhibition of EGF-induced EGFR L858R/T790M double mutant phosphorylation at Tyr-residue in human NCI-H1975 cells preincubated for 2 hrs followed by EGF stimulation for 10 mins by Western blot analysis; format: cell-based
In short: as §1

[6] = biological target: T1, Epidermal growth factor receptor; test: Inhibition of EGFR in human A549 cells assessed as reduction in EGF-induced Akt phosphorylation at S473 residue at 5 uM preincubated for 2 hrs followed by EGF stimulation for 10 mins by Western blot analysis; format: cell-based
In short: as §1

[7] = tested on: Epidermal growth factor receptor (Homo sapiens), P00533 [L858R,T790M]; conditions: NCI-H1975, at 25 µM
[8] = biological target: T1, Epidermal growth factor receptor; test: Inhibition of EGF-induced EGFR phosphorylation at Y992-residue in human A549 cells at 5 uM preincubated for 2 hrs followed by EGF stimulation for 10 mins by Western blot analysis; format: cell-based
In short: as §1

[9] = tested on: Epidermal growth factor receptor (Homo sapiens), P00533 [L858R,T790M]; test: Inhibition of EGF-induced EGFR L858R/T790M double mutant phosphorylation at Y1068-residue in human NCI-H1975 cells preincubated for 2 hrs followed by EGF stimulation for 10 mins by Western blot analysis; format: cell-based
In short: as §1

A549 [10] = test: Effect on total EGFR protein expression in human A549 cells at 1 to 25 uM preincubated for 2 hrs followed by EGF stimulation for 10 mins by Western blot analysis; format: ADME, cell-based; conditions: a549, 10 min
In short: as §1

[11] = biological target: T1, Epidermal growth factor receptor; test: Inhibition of EGFR in human A549 cells assessed as reduction in EGF-induced STAT3 phosphorylation at 1 to 25 uM preincubated for 2 hrs followed by EGF stimulation for 10 mins by Western blot analysis; format: cell-based
In short: as §1

[12] = biological target: T1, Epidermal growth factor receptor; test: Inhibition of EGF-induced EGFR phosphorylation at Tyr-residue in human A549 cells at 5 uM preincubated for 2 hrs followed by EGF stimulation for 10 mins by Western blot analysis; format: cell-based
In short: as §1

A549 [13] = test: Effect on total AKT protein expression in human A549 cells at 1 to 25 uM preincubated for 2 hrs followed by EGF stimulation for 10 mins by Western blot analysis; format: ADME, cell-based; conditions: a549, 10 min
In short: as §1

[14] = biological target: T1, Epidermal growth factor receptor; test: Inhibition of EGFR in human A549 cells assessed as reduction in EGF-induced ERK1/2 phosphorylation at T202/Y204 residues at 5 uM preincubated for 2 hrs followed by EGF stimulation for 10 mins by Western blot analysis; format: cell-based
In short: as §1

[15] = biological target: T1, Epidermal growth factor receptor; conditions: A549, at 25 µM; remark: listed apart in the source
[16] = tested on: Epidermal growth factor receptor (Homo sapiens), P00533 [L858R,T790M]; test: Inhibition of EGFR L858R/T790M double mutant in human NCI-H1975 cells assessed as reduction in EGF-induced Akt phosphorylation at Ser473 residue at 25 uM preincubated for 2 hrs followed by EGF stimulation for 10 mins by Western blot analysis; format: cell-based
In short: as §1

[17] = biological target: T1, Epidermal growth factor receptor; conditions: A549, at 25 µM; remark: listed apart in the source
[18] = tested on: Epidermal growth factor receptor (Homo sapiens), P00533 [L858R,T790M]; test: Inhibition of EGFR L858R/T790M double mutant in human NCI-H1975 cells assessed as reduction in EGF-induced ERK1/2 phosphorylation at T202/Y204 residues at 25 uM preincubated for 2 hrs followed by EGF stimulation for 10 mins by Western blot analysis; format: cell-based
In short: as §1

[19] = biological target: T1, Epidermal growth factor receptor; test: Inhibition of EGF-induced EGFR phosphorylation at Y1086-residue in human A549 cells at 5 uM preincubated for 2 hrs followed by EGF stimulation for 10 mins by Western blot analysis; format: cell-based
In short: as §1

[20] = biological target: T1, Epidermal growth factor receptor; conditions: A549, at 25 µM; remark: listed apart in the source
[21] = biological target: T1, Epidermal growth factor receptor; conditions: A549, at 25 µM; remark: listed apart in the source
SW480 = test: Antiproliferative activity against human SW480 cells harboring wild type EGFR after 72 hrs by MTT assay; format: functional, cell-based; conditions: SW480, 72 h
A-431 = test: Antiproliferative activity against human A431 cells harboring wild type EGFR after 72 hrs by MTT assay; format: functional, cell-based; conditions: A-431, 72 h
In short: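 Cells grown in DMEM or 1640 with 10% FBS, penicillin/streptomycin and 2 mM L-glutamine, plated in 96 wells for 24 h at 37 °C under 5% CO2. Exposed to compound as an 8-point series, or to 0.5% DMSO, for 72 h. Then MTT (5 mg/ml) for 4 h, formazan dissolved in DMSO, absorbance read at 570 nm (630 nm reference). IC50 by nonlinear regression; mean ± SD of at least three independent experiments.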

A549 [22] = test: Antiproliferative activity against human A549 cells harboring wild type EGFR/K-Ras mutant after 72 hrs by MTT assay; format: functional, cell-based; conditions: A549, 72 h
NCI-H1975 = test: Antiproliferative activity against human NCI-H1975 cells harboring EGFR L858R/T790M mutant after 72 hrs by MTT assay; format: functional, cell-based; conditions: NCI-H1975, 72 h

Epidermal growth factor receptor (Homo sapiens), P00533 [L858R,T790M], sequence (P00533 whole entry T790M/L858R, looked up): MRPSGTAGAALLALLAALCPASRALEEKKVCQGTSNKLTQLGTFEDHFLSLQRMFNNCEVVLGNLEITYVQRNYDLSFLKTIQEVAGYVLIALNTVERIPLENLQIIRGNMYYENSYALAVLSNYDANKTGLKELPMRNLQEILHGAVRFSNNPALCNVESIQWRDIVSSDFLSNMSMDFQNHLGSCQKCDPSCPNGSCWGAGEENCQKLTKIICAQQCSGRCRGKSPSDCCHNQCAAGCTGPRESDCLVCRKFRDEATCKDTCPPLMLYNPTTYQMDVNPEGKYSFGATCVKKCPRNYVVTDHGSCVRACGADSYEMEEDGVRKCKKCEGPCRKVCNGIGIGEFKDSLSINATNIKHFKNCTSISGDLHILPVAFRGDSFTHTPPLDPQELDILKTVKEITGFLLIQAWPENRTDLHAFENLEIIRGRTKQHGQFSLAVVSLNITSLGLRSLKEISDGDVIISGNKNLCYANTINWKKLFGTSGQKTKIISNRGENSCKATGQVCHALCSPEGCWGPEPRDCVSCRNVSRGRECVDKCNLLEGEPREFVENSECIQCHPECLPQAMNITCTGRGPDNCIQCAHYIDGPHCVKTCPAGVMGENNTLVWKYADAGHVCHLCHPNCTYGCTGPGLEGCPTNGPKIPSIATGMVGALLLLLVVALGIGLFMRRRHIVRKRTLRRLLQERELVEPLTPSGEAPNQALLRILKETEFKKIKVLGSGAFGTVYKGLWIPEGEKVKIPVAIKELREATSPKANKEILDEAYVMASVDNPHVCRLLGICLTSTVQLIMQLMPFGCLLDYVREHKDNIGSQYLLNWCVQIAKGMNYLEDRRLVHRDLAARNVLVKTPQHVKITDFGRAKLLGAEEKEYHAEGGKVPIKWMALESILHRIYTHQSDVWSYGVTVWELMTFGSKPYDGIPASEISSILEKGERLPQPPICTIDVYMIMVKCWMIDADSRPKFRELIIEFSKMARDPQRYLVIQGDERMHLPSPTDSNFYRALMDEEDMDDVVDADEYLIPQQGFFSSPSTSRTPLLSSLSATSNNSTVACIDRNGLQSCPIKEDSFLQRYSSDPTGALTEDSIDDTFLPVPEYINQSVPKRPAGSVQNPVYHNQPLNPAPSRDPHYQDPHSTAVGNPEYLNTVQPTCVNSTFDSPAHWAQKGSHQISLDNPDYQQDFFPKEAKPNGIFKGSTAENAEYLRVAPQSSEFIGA
T1 sequence (P00533 whole entry): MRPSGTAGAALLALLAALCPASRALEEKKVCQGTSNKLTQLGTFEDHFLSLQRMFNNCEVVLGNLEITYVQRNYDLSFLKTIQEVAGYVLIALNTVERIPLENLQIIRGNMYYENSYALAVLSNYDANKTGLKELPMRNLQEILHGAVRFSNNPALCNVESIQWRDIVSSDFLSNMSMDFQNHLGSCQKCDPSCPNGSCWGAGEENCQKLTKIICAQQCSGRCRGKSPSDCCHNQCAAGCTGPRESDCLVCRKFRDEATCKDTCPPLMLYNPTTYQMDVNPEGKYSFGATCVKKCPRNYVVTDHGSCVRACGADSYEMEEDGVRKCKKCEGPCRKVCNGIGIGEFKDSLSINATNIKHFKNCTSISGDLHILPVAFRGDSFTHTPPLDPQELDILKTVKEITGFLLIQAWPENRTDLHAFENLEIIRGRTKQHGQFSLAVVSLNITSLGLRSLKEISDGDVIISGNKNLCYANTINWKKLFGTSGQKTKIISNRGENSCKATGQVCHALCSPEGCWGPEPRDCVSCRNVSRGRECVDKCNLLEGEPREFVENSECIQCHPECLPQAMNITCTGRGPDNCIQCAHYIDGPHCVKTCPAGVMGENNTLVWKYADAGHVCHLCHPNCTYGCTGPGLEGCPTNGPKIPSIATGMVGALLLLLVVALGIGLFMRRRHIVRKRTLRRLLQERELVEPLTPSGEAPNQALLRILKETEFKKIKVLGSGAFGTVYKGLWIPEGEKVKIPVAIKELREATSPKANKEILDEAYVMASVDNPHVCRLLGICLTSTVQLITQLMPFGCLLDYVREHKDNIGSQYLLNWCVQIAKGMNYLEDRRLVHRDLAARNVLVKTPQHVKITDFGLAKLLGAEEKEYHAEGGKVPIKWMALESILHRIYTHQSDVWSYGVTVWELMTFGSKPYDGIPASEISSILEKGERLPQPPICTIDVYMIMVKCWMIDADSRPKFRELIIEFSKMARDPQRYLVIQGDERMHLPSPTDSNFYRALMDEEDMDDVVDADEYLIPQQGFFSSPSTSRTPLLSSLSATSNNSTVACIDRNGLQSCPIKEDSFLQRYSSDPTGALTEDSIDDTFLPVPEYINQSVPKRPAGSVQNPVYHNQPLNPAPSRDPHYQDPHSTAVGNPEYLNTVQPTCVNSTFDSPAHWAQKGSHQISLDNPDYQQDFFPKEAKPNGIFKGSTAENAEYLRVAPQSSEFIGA

Compound: C/C=C/c1ccc(Nc2ncnc3cc(OCCCN4CCOCC4)c(OCCCN4CCOCC4)cc23)cc1
IC50 [1]: 20.7 nM
inhibition [2]: Active
inhibition [3]: Dose-dependent effect
Activity (A549 [4]): Non-Toxic
inhibition [5]: Dose-dependent effect
inhibition [6]: Active
inhibition [7]: Active
inhibition [8]: Active
inhibition [9]: Dose-dependent effect
Activity (A549 [10]): Non-Toxic
inhibition [11]: inactive
inhibition [12]: Active
Activity (A549 [13]): Non-Toxic
inhibition [14]: Active
inhibition [15]: Active
inhibition [16]: Active
inhibition [17]: Active
inhibition [18]: Active
inhibition [19]: Active
inhibition [20]: Active
inhibition [21]: Active

Compound: C/C=C/c1ccc(Nc2ncnc3cc(OC)c(OCCN4CCOCC4)cc23)cc1
IC50 (SW480): 28.2 µM
IC50 (A-431): 47.1 µM
IC50 (A549 [22]): 26.5 µM
IC50 (NCI-H1975): > 100 µM

Compound: C/C=C/c1ccc(Nc2ncnc3cc(OCCN4CCOCC4)c(OC)cc23)cc1
IC50 (SW480): 27.6 µM
IC50 (A-431): 22.4 µM
IC50 (A549 [22]): 37.5 µM
IC50 (NCI-H1975): > 100 µM

Compound: C/C=C/c1ccc(Nc2ncnc3ccc(-c4ccc(CNCCS(C)(=O)=O)o4)cc23)cc1
IC50 (SW480): 56.3 µM
IC50 (A-431): 37.6 µM
IC50 (A549 [22]): 84.5 µM
IC50 (NCI-H1975): > 100 µM

Compound: C/C=C/c1ccc(Nc2ncnc3cc4c(cc23)OCCO4)cc1
IC50 (SW480): 34 µM
IC50 (A-431): > 100 µM
IC50 (A549 [22]): 38.2 µM
IC50 (NCI-H1975): > 100 µM

Compound: C/C=C/c1ccc(Nc2ncnc3ccc(OCCN4CCOCC4)cc23)cc1
IC50 (SW480): 62.6 µM
IC50 (A-431): 57.7 µM
IC50 (A549 [22]): 85.3 µM
IC50 (NCI-H1975): > 100 µM

The remaining compounds from weak to strong by IC50 (NCI-H1975), led by results:

IC50 (SW480): 37 µM
IC50 (A-431): 28.1 µM
IC50 (A549 [22]): 36.5 µM
IC50 (NCI-H1975): 44.1 µM
Compound: C/C=C/c1ccc(Nc2ncnc3cc(OCc4ccccc4)c(OCc4ccccc4)cc23)cc1

IC50 (SW480): 14.7 µM
IC50 (A-431): 13.9 µM
IC50 (A549 [22]): 10.3 µM
IC50 (NCI-H1975): 38.9 µM
Compound: C/C=C/c1ccc(Nc2ncnc3cc(OC)c(OCCCN4CCOCC4)cc23)cc1

IC50 (SW480): 43.6 µM
IC50 (A-431): 23.9 µM
IC50 (A549 [22]): 24.7 µM
IC50 (NCI-H1975): 27.7 µM
Compound: C/C=C/c1ccc(Nc2ncnc3cc(OCCOC)c(OCCOC)cc23)cc1

IC50 (SW480): 10.4 µM
IC50 (A-431): 12 µM
IC50 (A549 [22]): 17.4 µM
IC50 (NCI-H1975): 23.9 µM
Compound: C/C=C/c1ccc(Nc2ncnc3ccc(OCCCN4CCOCC4)cc23)cc1

IC50 (SW480): 11.6 µM
IC50 (A-431): 6.34 µM
IC50 (A549 [22]): 10.3 µM
IC50 (NCI-H1975): 10.8 µM
Compound: C/C=C/c1ccc(Nc2ncnc3cc(OCCCN4CCOCC4)c(OC)cc23)cc1

IC50 (NCI-H1975): 9.08 µM
Compound: CS(=O)(=O)CCNCc1ccc(-c2ccc3ncnc(Nc4ccc(OCc5cccc(F)c5)c(Cl)c4)c3c2)o1 [LAPATINIB]
